Experimental data as given in ChEMBL document CHEMBL4699476, “Structure-based drug optimization and biological evaluation of tetrahydroquinolin derivatives as selective and potent CBP bromodomain inhibitors” (Bioorg Med Chem Lett, 2020).

What was measured:
[1] = molecular target: T1, CREB-binding protein (Homo sapiens, UniProt Q92793); test: Inhibition of CBP BRD (unknown origin) by TR-FRET assay
Target sequence in this assay (Q92793 whole entry): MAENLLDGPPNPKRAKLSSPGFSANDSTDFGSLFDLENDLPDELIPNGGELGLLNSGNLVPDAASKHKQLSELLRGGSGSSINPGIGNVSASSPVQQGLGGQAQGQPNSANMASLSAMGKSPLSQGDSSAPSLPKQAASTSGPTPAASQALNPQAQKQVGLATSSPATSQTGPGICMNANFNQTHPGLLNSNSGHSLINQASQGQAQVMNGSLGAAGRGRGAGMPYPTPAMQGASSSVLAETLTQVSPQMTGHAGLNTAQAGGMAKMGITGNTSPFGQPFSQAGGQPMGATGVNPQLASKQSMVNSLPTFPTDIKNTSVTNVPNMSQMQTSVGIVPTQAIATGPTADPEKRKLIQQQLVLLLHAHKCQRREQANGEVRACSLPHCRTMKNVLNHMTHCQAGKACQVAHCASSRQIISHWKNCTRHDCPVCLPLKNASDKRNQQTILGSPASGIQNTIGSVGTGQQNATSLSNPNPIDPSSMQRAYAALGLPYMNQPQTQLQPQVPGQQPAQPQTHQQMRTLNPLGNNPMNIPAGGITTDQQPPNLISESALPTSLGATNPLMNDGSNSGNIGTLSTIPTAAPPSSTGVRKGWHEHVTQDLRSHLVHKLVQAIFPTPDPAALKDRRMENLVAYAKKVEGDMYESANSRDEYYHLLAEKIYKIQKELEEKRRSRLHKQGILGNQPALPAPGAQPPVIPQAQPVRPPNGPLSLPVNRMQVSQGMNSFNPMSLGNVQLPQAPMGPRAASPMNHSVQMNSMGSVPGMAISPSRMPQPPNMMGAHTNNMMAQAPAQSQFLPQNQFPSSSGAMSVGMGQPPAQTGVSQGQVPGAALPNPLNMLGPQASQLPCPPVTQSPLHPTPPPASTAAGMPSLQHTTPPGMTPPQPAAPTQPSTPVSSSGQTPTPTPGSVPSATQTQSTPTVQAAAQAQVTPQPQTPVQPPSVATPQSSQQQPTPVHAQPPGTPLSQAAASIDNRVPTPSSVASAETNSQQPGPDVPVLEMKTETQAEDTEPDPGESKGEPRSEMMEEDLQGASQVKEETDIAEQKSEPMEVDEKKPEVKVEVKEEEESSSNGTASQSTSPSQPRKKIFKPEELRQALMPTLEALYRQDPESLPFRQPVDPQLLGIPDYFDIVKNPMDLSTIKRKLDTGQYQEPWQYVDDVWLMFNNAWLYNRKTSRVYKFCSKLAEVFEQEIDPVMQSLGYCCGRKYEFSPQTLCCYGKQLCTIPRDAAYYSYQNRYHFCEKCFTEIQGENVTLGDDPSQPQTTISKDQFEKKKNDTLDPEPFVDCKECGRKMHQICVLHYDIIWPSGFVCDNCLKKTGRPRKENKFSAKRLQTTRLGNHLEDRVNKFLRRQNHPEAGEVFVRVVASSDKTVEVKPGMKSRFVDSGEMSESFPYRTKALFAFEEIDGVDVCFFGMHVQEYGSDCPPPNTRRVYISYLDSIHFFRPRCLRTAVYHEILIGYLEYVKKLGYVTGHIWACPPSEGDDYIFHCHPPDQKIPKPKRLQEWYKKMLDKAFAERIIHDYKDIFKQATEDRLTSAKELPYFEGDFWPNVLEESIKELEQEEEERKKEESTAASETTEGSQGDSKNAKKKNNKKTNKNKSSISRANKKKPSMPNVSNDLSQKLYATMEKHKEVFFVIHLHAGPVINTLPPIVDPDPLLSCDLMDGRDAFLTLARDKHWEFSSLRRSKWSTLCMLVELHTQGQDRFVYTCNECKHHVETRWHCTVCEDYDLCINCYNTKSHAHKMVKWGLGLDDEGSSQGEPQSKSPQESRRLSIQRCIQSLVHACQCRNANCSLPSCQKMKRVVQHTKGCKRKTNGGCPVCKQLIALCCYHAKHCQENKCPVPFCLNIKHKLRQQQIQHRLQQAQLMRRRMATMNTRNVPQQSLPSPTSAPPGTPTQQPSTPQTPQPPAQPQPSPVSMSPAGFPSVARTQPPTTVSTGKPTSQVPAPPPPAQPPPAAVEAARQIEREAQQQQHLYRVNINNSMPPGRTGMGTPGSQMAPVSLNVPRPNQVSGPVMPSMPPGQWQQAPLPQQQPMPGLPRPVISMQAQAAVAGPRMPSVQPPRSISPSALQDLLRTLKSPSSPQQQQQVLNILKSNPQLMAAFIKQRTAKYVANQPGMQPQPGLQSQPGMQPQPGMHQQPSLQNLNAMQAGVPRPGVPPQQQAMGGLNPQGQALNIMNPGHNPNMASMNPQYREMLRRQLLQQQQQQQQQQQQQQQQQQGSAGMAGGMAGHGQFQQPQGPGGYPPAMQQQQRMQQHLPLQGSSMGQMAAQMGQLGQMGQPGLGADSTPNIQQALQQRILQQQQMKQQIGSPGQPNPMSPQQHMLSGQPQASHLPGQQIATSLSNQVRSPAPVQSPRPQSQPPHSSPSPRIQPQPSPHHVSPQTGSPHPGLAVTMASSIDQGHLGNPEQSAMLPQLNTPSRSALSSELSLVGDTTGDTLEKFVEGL

[2] = tested on: MV4-11; test: Antiproliferative activity against human MV4-11 cells at 6.25 uM incubated for 6 days relative to control; type: functional; conditions: MV4-11, 144 h, time 6 day
Summary of the method: (§1)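 MV4-11 AML cells exposed to test agent at 6.25 or 1.56 µM for 6 days; viability read as percent growth inhibition versus control; inhibition rates are means of at least two determinations.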

[3] = tested on: MV4-11; test: Antiproliferative activity against human MV4-11 cells at 1.56 uM incubated for 6 days relative to control; type: functional; conditions: MV4-11, 144 h, time 6 day; summary of the method: as §1
[4] = molecular target: T1, CREB-binding protein; test: Inhibition of GST-tagged CBP BRD (unknown origin) incubated for 30 mins by HTRF assay
Target sequence in this assay (Q92793 whole entry): as above

[5] = tested on: MV4-11; test: Antiproliferative activity against human MV4-11 cells incubated for 6 days relative to control; type: functional, cell-based; conditions: MV4-11, 144 h
Summary of the method: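 MV4-11 cells treated for 6 days; IC50 derived for agents giving over 50% growth inhibition at 1.56 µM; values reported with ± error.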

[6] = molecular target: T2, Bromodomain-containing protein 4 (Homo sapiens, UniProt O60885); test: Inhibition of BRD4 BD1 (unknown origin) by ALPHAScreen assay
[7] = molecular target: T2, Bromodomain-containing protein 4; test: Inhibition of BRD4 BD2 (unknown origin) by ALPHAScreen assay
[8] = molecular target: T1, CREB-binding protein; test: Binding affinity to CBP BRD (unknown origin) by microscale thermophoresis assay
Target sequence in this assay (Q92793 whole entry): as above

[9] = molecular target: T1, CREB-binding protein; test: Inhibition of CBP in human MV4-11 cells assessed as decrease in c-myc protein expression incubated for 12 hrs by Western blot analysis; type: cell-based; conditions: dose microM 0.25-2, time 12.0 hrs
Summary of the method: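 MV4-11 cells treated at 0, 0.25, 0.5, 1 and 2 µM for 12 h; c-Myc protein level assessed by Western blot.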
Target sequence in this assay (Q92793 2-2442 limits assumed): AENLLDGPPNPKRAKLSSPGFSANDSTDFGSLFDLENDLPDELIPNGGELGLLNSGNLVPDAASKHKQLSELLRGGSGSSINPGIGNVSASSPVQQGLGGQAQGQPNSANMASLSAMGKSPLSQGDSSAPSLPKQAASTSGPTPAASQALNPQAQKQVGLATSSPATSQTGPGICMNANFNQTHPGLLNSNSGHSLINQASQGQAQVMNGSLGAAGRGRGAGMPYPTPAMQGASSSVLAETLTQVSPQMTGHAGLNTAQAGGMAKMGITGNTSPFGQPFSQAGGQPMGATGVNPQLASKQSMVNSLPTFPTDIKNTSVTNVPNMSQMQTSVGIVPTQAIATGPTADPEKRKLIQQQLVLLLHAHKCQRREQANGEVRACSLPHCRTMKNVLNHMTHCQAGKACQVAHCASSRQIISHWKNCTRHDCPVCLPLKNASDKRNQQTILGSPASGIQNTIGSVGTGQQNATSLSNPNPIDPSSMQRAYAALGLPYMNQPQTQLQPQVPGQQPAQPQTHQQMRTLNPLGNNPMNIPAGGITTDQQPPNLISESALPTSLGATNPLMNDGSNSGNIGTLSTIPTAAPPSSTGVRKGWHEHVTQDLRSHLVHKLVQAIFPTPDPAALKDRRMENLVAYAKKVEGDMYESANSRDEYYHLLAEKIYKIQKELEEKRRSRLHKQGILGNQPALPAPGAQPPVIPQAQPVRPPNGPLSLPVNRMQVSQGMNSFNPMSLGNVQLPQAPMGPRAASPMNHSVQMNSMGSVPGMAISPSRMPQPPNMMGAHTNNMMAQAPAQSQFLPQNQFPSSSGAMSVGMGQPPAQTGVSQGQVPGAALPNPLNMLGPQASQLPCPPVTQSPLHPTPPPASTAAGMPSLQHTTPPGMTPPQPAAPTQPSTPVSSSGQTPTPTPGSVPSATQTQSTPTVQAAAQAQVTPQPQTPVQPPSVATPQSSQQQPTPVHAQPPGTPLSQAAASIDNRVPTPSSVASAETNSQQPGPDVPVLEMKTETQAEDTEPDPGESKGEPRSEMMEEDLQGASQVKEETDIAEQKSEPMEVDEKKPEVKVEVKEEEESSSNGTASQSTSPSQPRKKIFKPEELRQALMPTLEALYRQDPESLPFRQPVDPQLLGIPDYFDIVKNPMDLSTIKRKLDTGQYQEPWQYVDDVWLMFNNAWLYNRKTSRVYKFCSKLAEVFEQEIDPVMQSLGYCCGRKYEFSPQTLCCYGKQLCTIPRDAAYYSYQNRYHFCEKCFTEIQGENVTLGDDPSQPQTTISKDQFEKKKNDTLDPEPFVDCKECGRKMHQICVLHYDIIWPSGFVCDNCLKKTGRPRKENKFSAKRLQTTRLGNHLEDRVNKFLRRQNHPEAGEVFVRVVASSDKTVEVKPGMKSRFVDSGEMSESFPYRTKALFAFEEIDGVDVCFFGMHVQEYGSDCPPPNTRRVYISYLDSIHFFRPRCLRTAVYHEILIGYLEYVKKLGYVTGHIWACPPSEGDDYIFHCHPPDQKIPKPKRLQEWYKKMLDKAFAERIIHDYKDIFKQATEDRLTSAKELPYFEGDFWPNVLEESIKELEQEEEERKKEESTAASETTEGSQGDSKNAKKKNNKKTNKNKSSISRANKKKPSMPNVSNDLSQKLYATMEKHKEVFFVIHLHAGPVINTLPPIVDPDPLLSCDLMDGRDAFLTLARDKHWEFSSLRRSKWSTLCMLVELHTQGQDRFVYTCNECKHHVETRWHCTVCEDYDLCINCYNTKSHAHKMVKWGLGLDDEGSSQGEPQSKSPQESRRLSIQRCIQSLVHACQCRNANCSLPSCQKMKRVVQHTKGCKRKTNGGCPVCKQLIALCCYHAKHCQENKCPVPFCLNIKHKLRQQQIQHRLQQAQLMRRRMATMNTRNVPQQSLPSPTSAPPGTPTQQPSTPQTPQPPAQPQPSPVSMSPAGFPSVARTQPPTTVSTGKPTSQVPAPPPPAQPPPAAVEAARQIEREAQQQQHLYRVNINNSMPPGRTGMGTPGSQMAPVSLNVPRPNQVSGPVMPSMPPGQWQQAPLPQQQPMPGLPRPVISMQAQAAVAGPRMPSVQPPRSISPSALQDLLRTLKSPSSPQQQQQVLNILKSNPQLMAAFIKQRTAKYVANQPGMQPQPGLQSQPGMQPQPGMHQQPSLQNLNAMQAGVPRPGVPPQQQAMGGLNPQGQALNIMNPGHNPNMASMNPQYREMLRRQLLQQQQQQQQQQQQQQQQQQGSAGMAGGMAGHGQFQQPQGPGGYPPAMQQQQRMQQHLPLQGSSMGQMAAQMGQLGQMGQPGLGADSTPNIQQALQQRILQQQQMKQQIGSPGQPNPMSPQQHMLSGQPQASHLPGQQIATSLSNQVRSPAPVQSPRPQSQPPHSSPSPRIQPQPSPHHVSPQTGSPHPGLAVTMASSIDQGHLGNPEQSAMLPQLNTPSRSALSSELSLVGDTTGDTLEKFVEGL

[10] = species on record: Homo sapiens; test: Selectivity index, ratio of IC50 for BR4 BD1 (unknown origin) to IC50 for CBP BRD (unknown origin)
[11] = species on record: Homo sapiens; test: Selectivity index, ratio of IC50 for BR4 BD2 (unknown origin) to IC50 for CBP BRD (unknown origin)

| SMILES | IC50 [1] [µM] | inhibition at 6.25 µM [2] [%] | inhibition at 1.56 µM [3] [%] | also measured |
| --- | --- | --- | --- | --- |
| CNC(=O)N1CCCc2ccc(NC(=O)c3ccc(-c4ccncc4)cc3)cc21 | 0.0892 | 88.7 | 37.6 | – |
| CNC(=O)N1CCCc2ccc(NC(=O)c3cccc(-c4cnn(C(C)=O)c4)c3)cc21 | 0.0765 | 82 | 33.5 | – |
| CNC(=O)N1CCCc2ccc(NC(=O)c3ccc(-c4cnn(C(C)=O)c4)cc3)cc21 | 0.0852 | 83.8 | 23.9 | – |
| CNC(=O)N1CCCc2ccc(NC(=O)c3cccc(-c4ccncc4)c3)cc21 | 0.0633 | – | – | IC50 [4]: 0.0633 µM |
| COC(=O)N1CCCc2ccc(NC(=O)C3CC=CCC3C(=O)O)cc21 (centres undefined) | – | – | – | IC50 [4]: 2.3 µM |
| CNC(=O)N1CCCc2ccc(NC(=O)c3ccc(-c4cccnc4)cc3)cc21 | 0.0537 | 92.1 | 62.5 | IC50 [5]: 1.16 µM |
| CNC(=O)N1CCCc2ccc(NC(=O)c3ccc(-c4ccccc4)cc3)cc21 | 0.195 | 74.3 | 19.6 | – |
| CNC(=O)N1CCCc2ccc(NC(=O)c3ccc(-c4ccn(C(C)=O)n4)cc3)cc21 | 0.0523 | 91.3 | 35.8 | – |
| CNC(=O)N1CCCc2ccc(NC(=O)c3cccc(-c4cc[nH]n4)c3)cc21 | 0.0929 | 89.7 | 27.3 | – |
| CNC(=O)N1CCCc2ccc(NC(=O)c3cccc(-c4ccn(S(C)(=O)=O)n4)c3)cc21 | 0.103 | 37 | 4.03 | – |
| CNC(=O)N1CCCc2ccc(NC(=O)c3cccc(-c4cnn(C)c4)c3)cc21 | 0.0554 | 93.5 | 71.2 | IC50 [5]: 1.04 µM |
| CNC(=O)N1CCCc2ccc(NC(=O)c3cccc(-c4ccn(C(C)=O)n4)c3)cc21 | 0.0946 | 87.6 | 27.6 | – |
| CNC(=O)N1CCCc2ccc(NC(=O)c3ccc(-c4cn[nH]c4)cc3)cc21 | 0.0477 | 98.3 | 73.5 | IC50 [5]: 0.87 µM |
| CNC(=O)N1CCCc2ccc(NC(=O)c3cccc(-c4ccn(C)n4)c3)cc21 | 0.0457 | 99.5 | 70.5 | IC50 [5]: 0.98 µM |
| CNC(=O)N1CCCc2ccc(NC(=O)c3ccccc3-c3ccccc3)cc21 | – | 1.39 | 2.83 | IC50 [4]: 0.213 µM |
| CNC(=O)N1CCCc2ccc(NC(=O)c3cccc(-c4cn[nH]c4)c3)cc21 | 0.0913 | 77.7 | 27.9 | – |
| CNC(=O)N1CCCc2ccc(NC(=O)c3ccc(-c4cnn(C)c4)cc3)cc21 | 0.0374 | 94.4 | 77.3 | IC50 [5]: 0.73 µM |
| CNC(=O)N1CCCc2ccc(NC(=O)c3ccc(-c4ccccn4)cc3)cc21 | 0.102 | 79.2 | 31.9 | – |
| C[C@@H]1CC(=O)Nc2cccc(-c3ccc4c(c3)c(-c3cnn(C)c3)nn4C)c2N1 | – | – | – | IC50 [6]: 12 µM; IC50 [7]: 18.8 µM |
| CNC(=O)N1CCCc2ccc(NC(=O)c3ccc(-c4ccn(S(C)(=O)=O)n4)cc3)cc21 | 0.0744 | 57.2 | 8.81 | – |
| CNC(=O)N1CCCc2ccc(NC(=O)c3ccc(-c4cnn(S(C)(=O)=O)c4)cc3)cc21 | 0.0931 | 40.2 | 4.5 | – |
| CNC(=O)N1CCCc2ccc(NC(=O)c3cccc(-c4ccccc4)c3)cc21 | – | 60.4 | 10.7 | IC50 [4]: 8.41 µM |
| CNC(=O)N1CCCc2ccc(NC(=O)c3ccc(-c4cc[nH]n4)cc3)cc21 | 0.0195 | 99.1 | 92.5 | IC50 [6]: 8.4 µM; Kd [8]: 0.0254 µM; IC50 [7]: 19 µM; IC50 [5]: 0.55 µM; inhibition [9]: Dose-dependent effect; Ratio IC50 [10]: > 400; Ratio IC50 [11]: > 400 |
| CNC(=O)N1CCCc2ccc(NC(=O)c3ccc(-c4ccn(C)n4)cc3)cc21 | 0.0402 | 97 | 72.2 | IC50 [5]: 0.83 µM |
| CNC(=O)N1CCCc2ccc(NC(=O)c3cccc(-c4cnn(S(C)(=O)=O)c4)c3)cc21 | 0.286 | 18 | 1.6 | – |
